The source made the active and inactive calls. The rule behind the calls is not given here. Numbered stars: 1 amine (or outer) side, 2 acyl side, 3 side chain; on linkers, the order of the positions; unused ones are H or OH. Square brackets hold non-standard residues; d marks the D form. Peptide text beside a SMILES is read from it. * marks the point of attachment. X1 = CCC(=O)C[C@@H](O)C[C@@H](C)C[C@H](N[*:1])C(=O)[*:2]; X4 = CCCC[C@@H](O)C[C@@H](C)C[C@H](N[*:1])C(=O)[*:2]; X2 = CCC(=O)/C=C/C[C@@H](C)C[C@H](N[*:1])C(=O)[*:2]; X3 = CCC(=O)CCC[C@@H](C)C[C@H](N[*:1])C(=O)[*:2]; Hexenoyl(2E,4S-Me) = CC[C@H](C)/C=C/C(=O)*; Leu(3R-OH) = CC(C)[C@@H](O)[C@H](N)C(=O)O; NH((S)CH(Me)CH2NMe2) = C[C@@H](CN(C)C)N*; Pro(4S-Me) = C[C@@H]1CN[C@H](C(=O)O)C1; NH((S)CH(CH3)CH2NHMe) = CNC[C@H](C)N*; Aib = CC(C)(N)C(=O)O; βAla = NCCC(=O)O
Legend:
HCC1937 [1] = assay: Antiproliferative activity against human HCC1937 cells at >1 uM incubated for 48 hrs by sulforhodamine B assay; type: functional, cell-based
In short: (§1)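 Cells (RPMI-1640 with 5% FBS, 0.5% gentamicin; used within 4 months of thaw) were seeded at set densities, allowed to adhere, then treated 48 h with compound or DMSO vehicle. Cells were fixed and SRB-stained, with absorbance read at 560 nm. GI50 vs vehicle was taken by non-linear regression; three independent experiments, each in triplicate.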

HCC1806 [2] = assay: Antiproliferative activity against human HCC1806 cells up to 100 nM incubated for 48 hrs by sulforhodamine B assay; type: functional, cell-based; in short: as §1
SUM185PE [3] = assay: Antiproliferative activity against human SUM185PE cells at 1 to 100 nM incubated for 48 hrs by sulforhodamine B assay; type: functional, cell-based
In short: (§2)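 IMEM with 5% FBS and 0.3% gentamicin; cells used within 4 months of thaw. After seeding at set densities and adhering, cells got compound or DMSO vehicle for 48 h, then were fixed and SRB-stained, with A560 read. GI50 (50% proliferation inhibition vs vehicle) came from non-linear regression of concentration-response curves; three independent experiments, each in triplicate.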

MDA-MB-453 [4] = assay: Antiproliferative activity against human MDA-MB-453 cells incubated for 48 hrs by sulforhodamine B assay; type: functional; settings: MDA-MB-453, 48 h; in short: as §2
MDA-MB-231 [5] = assay: Antiproliferative activity against human MDA-MB-231 cells up to 100 nM incubated for 48 hrs by sulforhodamine B assay; type: functional, cell-based; in short: as §2
BT-549 [6] = assay: Antiproliferative activity against human BT549 cells at >1 uM incubated for 48 hrs by sulforhodamine B assay; type: functional, cell-based; in short: as §1
MDA-MB-231 [7] = assay: Antiproliferative activity against human MDA-MB-231 cells incubated for 48 hrs by sulforhodamine B assay; type: functional; settings: MDA-MB-231, 48 h; in short: as §2
HCC1937 [8] = assay: Antiproliferative activity against human HCC1937 cells up to 100 nM incubated for 48 hrs by sulforhodamine B assay; type: functional, cell-based; in short: as §1
MDA-MB-231 [9] = assay: Antiproliferative activity against human MDA-MB-231 cells at > 1 uM incubated for 48 hrs by sulforhodamine B assay; type: functional, cell-based; in short: as §2
BT-549 [10] = assay: Antiproliferative activity against human BT549 cells up to 100 nM incubated for 48 hrs by sulforhodamine B assay; type: functional, cell-based; in short: as §1
MDA-MB-453 [11] = assay: Antiproliferative activity against human MDA-MB-453 cells at 1 to 100 nM incubated for 48 hrs by sulforhodamine B assay; type: functional, cell-based; in short: as §2
HCC1806 [12] = assay: Antiproliferative activity against human HCC1806 cells at >1 uM incubated for 48 hrs by sulforhodamine B assay; type: functional, cell-based; in short: as §1
SUM185PE [13] = assay: Antiproliferative activity against human SUM185PE cells incubated for 48 hrs by sulforhodamine B assay; type: functional; in short: as §2
MDA-MB-453 [14] = assay: Antiproliferative activity against human MDA-MB-453 cells at > 1 uM incubated for 48 hrs by sulforhodamine B assay; type: functional, cell-based; in short: as §2
mTORC1 (Homo sapiens) [15] = target: T1, mTORC1 (Homo sapiens) (UniProt P42345+Q8N122+Q9BVC4); settings: MDA-MB-231, 10 nM
mTORC1 (Homo sapiens) [16] = target: T1, mTORC1 (Homo sapiens); settings: MDA-MB-453, 10 nM

T1 sequence (Q8N122 whole entry, looked up, other chains not shown): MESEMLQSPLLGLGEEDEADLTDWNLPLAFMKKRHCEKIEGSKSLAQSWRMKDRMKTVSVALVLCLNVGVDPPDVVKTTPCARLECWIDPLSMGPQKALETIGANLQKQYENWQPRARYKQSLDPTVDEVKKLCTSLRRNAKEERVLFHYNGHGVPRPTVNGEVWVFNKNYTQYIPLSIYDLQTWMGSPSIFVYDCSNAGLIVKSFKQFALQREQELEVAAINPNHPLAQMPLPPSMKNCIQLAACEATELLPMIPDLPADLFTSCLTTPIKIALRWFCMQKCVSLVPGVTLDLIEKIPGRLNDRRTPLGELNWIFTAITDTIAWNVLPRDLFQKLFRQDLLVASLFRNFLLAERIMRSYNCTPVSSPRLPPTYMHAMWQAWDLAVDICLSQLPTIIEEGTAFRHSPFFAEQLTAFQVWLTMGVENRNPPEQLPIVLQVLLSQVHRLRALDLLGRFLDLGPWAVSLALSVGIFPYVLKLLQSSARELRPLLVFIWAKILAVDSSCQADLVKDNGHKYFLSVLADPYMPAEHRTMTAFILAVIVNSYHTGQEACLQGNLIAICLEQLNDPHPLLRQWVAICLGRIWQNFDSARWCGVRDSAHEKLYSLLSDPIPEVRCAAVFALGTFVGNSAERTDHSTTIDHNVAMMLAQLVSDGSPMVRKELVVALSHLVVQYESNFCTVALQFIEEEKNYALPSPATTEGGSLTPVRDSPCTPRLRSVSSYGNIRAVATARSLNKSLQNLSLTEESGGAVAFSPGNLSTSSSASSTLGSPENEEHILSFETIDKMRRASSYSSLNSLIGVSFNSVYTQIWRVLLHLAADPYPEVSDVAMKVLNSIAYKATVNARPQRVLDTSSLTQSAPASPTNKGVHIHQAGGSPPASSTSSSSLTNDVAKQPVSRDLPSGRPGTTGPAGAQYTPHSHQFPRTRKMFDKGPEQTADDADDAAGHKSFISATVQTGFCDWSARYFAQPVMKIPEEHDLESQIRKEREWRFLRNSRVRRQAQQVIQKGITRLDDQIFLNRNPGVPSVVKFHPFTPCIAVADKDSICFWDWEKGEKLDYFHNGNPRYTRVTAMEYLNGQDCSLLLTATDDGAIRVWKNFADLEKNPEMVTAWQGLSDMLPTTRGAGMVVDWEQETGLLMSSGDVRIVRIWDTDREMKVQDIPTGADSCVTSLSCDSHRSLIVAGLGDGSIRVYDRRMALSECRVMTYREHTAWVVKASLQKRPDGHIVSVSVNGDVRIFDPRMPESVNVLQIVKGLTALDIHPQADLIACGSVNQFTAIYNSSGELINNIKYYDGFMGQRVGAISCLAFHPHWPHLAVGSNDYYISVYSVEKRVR
T1 sequence (Q9BVC4 whole entry, looked up, other chains not shown): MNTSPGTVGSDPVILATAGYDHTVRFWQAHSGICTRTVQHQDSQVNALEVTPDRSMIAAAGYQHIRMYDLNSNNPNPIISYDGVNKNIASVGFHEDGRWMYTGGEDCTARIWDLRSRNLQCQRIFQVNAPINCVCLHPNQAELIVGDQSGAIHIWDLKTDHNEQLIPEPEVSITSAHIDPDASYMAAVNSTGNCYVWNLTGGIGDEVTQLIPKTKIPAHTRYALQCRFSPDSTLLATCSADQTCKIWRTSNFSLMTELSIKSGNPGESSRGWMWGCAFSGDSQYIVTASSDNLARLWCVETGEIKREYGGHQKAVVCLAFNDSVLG

GI50 (MDA-MB-453 [4]) | Structure (SMILES) | Activity (HCC1937 [1]) | Activity (HCC1806 [2]) | Activity (SUM185PE [3]) | Activity (MDA-MB-231 [5]) | Activity (BT-549 [6]) | GI50 (MDA-MB-231 [7]) | Activity (HCC1937 [8]) | Activity (MDA-MB-231 [9]) | Activity (BT-549 [10]) | Activity (MDA-MB-453 [11]) | Activity (HCC1806 [12]) | GI50 (SUM185PE [13]) | Activity (MDA-MB-453 [14]) | inhibition (mTORC1 (Homo sapiens) [15]) | inhibition (mTORC1 (Homo sapiens) [16])
2.3 nM | CC[C@H](C)/C=C/C(=O)N1C[C@@H](C)C[C@H]1C(=O)N[C@@H](CC(C)C)C(=O)N[C@H](C(=O)NC(C)(C)C(=O)N[C@@H](CC(C)C)C(=O)N[C@@H](CC(C)C)C(=O)NC(C)(C)C(=O)NC(C)(C)C(=O)NCCC(=O)N[C@@H](C)CN(C)C)[C@H](O)C(C)C ({Hexenoyl(2E,4S-Me)}-[Pro(4S-Me)]L[Leu(3R-OH)][Aib]LL[Aib][Aib][βAla]-{NH((S)CH(Me)CH2NMe2)}) | Active | inactive | Active | inactive | Active | > 100 nM | inactive | Active | inactive | Active | Active | 1.4 nM | Active | – | –
– | CCCC[C@@H](O)C[C@@H](C)C[C@H](NC(=O)[C@@H]1C[C@H](C)CN1C(=O)/C=C/[C@@H](C)CC)C(=O)N[C@H](C(=O)NC(C)(C)C(=O)N[C@@H](CC(C)C)C(=O)N[C@@H](CC(C)C)C(=O)NC(C)(C)C(=O)NC(C)(C)C(=O)NCCC(=O)N[C@@H](C)CN(C)C)[C@H](O)C(C)C ({Hexenoyl(2E,4S-Me)}-[Pro(4S-Me)][X4][Leu(3R-OH)][Aib]LL[Aib][Aib][βAla]-{NH((S)CH(Me)CH2NMe2)}) | Active | inactive | Active | inactive | Active | > 100 nM | inactive | Active | inactive | Active | Active | – | Active | – | –
– | CCCC[C@@H](O)C[C@@H](C)C[C@H](NC(=O)[C@@H]1C[C@H](C)CN1C(=O)/C=C/[C@@H](C)CC)C(=O)N[C@H](C(=O)NC(C)(C)C(=O)N[C@@H](CC(C)C)C(=O)N[C@@H](CC(C)C)C(=O)NC(C)(C)C(=O)NC(C)(C)C(=O)NCCC(=O)N[C@@H](C)CNC)[C@H](O)C(C)C ({Hexenoyl(2E,4S-Me)}-[Pro(4S-Me)][X4][Leu(3R-OH)][Aib]LL[Aib][Aib][βAla]-{NH((S)CH(CH3)CH2NHMe)}) | Active | inactive | Active | inactive | Active | > 100 nM | inactive | Active | inactive | Active | Active | – | Active | – | –
– | CCC(=O)CCC[C@@H](C)C[C@H](NC(=O)[C@@H]1C[C@H](C)CN1C(=O)/C=C/[C@@H](C)CC)C(=O)N[C@H](C(=O)NC(C)(C)C(=O)N[C@@H](CC(C)C)C(=O)N[C@@H](CC(C)C)C(=O)NC(C)(C)C(=O)NC(C)(C)C(=O)NCCC(=O)N[C@@H](C)CN(C)C)[C@H](O)C(C)C ({Hexenoyl(2E,4S-Me)}-[Pro(4S-Me)][X3][Leu(3R-OH)][Aib]LL[Aib][Aib][βAla]-{NH((S)CH(Me)CH2NMe2)}) | Active | inactive | Active | inactive | Active | > 100 nM | inactive | Active | inactive | Active | Active | – | Active | – | –
4 nM | CCC(=O)/C=C/C[C@@H](C)C[C@H](NC(=O)[C@@H]1C[C@H](C)CN1C(=O)/C=C/[C@@H](C)CC)C(=O)N[C@H](C(=O)NC(C)(C)C(=O)N[C@@H](CC(C)C)C(=O)N[C@@H](CC(C)C)C(=O)NC(C)(C)C(=O)NC(C)(C)C(=O)NCCC(=O)N[C@@H](C)CNC)[C@H](O)C(C)C ({Hexenoyl(2E,4S-Me)}-[Pro(4S-Me)][X2][Leu(3R-OH)][Aib]LL[Aib][Aib][βAla]-{NH((S)CH(CH3)CH2NHMe)}) | Active | inactive | Active | inactive | Active | > 100 nM | inactive | Active | inactive | Active | Active | 2.2 nM | Active | – | –
7.9 nM | CCC(=O)/C=C/C[C@@H](C)C[C@H](NC(=O)[C@@H]1C[C@H](C)CN1C(=O)/C=C/[C@@H](C)CC)C(=O)N[C@H](C(=O)NC(C)(C)C(=O)N[C@@H](CC(C)C)C(=O)N[C@@H](CC(C)C)C(=O)NC(C)(C)C(=O)NC(C)(C)C(=O)NCCC(=O)N[C@@H](C)CN(C)C)[C@H](O)C(C)C ({Hexenoyl(2E,4S-Me)}-[Pro(4S-Me)][X2][Leu(3R-OH)][Aib]LL[Aib][Aib][βAla]-{NH((S)CH(Me)CH2NMe2)}) | Active | inactive | Active | inactive | Active | > 100 nM | inactive | Active | inactive | Active | Active | 4.4 nM | Active | – | –
– | CCC(=O)C[C@@H](O)C[C@@H](C)C[C@H](NC(=O)[C@@H]1C[C@H](C)CN1C(=O)/C=C/[C@@H](C)CC)C(=O)N[C@H](C(=O)NC(C)(C)C(=O)N[C@@H](CC(C)C)C(=O)N[C@@H](CC(C)C)C(=O)NC(C)(C)C(=O)NC(C)(C)C(=O)NCCC(=O)N[C@@H](C)CN(C)C)[C@H](O)C(C)C ({Hexenoyl(2E,4S-Me)}-[Pro(4S-Me)][X1][Leu(3R-OH)][Aib]LL[Aib][Aib][βAla]-{NH((S)CH(Me)CH2NMe2)}) | Active | inactive | Active | inactive | Active | – | inactive | Active | inactive | Active | Active | – | Active | – | –
– | CCC(=O)CCC[C@@H](C)C[C@H](NC(=O)[C@@H]1C[C@H](C)CN1C(=O)/C=C/[C@@H](C)CC)C(=O)N[C@H](C(=O)NC(C)(C)C(=O)N[C@@H](CC(C)C)C(=O)N[C@@H](CC(C)C)C(=O)NC(C)(C)C(=O)NC(C)(C)C(=O)NCCC(=O)N[C@@H](C)CNC)[C@H](O)C(C)C ({Hexenoyl(2E,4S-Me)}-[Pro(4S-Me)][X3][Leu(3R-OH)][Aib]LL[Aib][Aib][βAla]-{NH((S)CH(CH3)CH2NHMe)}) | Active | inactive | Active | inactive | Active | > 100 nM | inactive | Active | inactive | Active | Active | – | Active | – | –

Structure (SMILES) | GI50 (MDA-MB-453 [4]) | Activity (HCC1937 [1]) | Activity (HCC1806 [2]) | Activity (SUM185PE [3]) | Activity (MDA-MB-231 [5]) | Activity (BT-549 [6]) | GI50 (MDA-MB-231 [7]) | Activity (HCC1937 [8]) | Activity (MDA-MB-231 [9]) | Activity (BT-549 [10]) | Activity (MDA-MB-453 [11]) | Activity (HCC1806 [12]) | GI50 (SUM185PE [13]) | Activity (MDA-MB-453 [14]) | inhibition (mTORC1 (Homo sapiens) [15]) | inhibition (mTORC1 (Homo sapiens) [16])
CO[C@H]1C[C@@H]2CC[C@@H](C)[C@@](O)(O2)C(=O)C(=O)N2CCCC[C@H]2C(=O)O[C@H]([C@H](C)C[C@@H]2CC[C@@H](O)[C@H](OC)C2)CC(=O)[C@H](C)/C=C(\C)[C@@H](O)[C@@H](OC)C(=O)[C@H](C)C[C@H](C)/C=C/C=C/C=C/1C [SIROLIMUS] | 0.05 nM | – | – | – | – | – | > 100 nM | – | – | – | – | – | 0.04 nM | – | Active | Active
CC[C@H](C)/C=C/C(=O)N1C[C@@H](C)C[C@H]1C(=O)N[C@@H](CC(C)C)C(=O)N[C@H](C(=O)NC(C)(C)C(=O)N[C@@H](CC(C)C)C(=O)N[C@@H](CC(C)C)C(=O)NC(C)(C)C(=O)NC(C)(C)C(=O)NCCC(=O)N[C@@H](C)CNC)[C@H](O)C(C)C ({Hexenoyl(2E,4S-Me)}-[Pro(4S-Me)]L[Leu(3R-OH)][Aib]LL[Aib][Aib][βAla]-{NH((S)CH(CH3)CH2NHMe)}) | 2.6 nM | Active | inactive | Active | inactive | Active | > 100 nM | inactive | Active | inactive | Active | Active | 2 nM | Active | – | –

Source: ChEMBL document CHEMBL4622886, “Leucinostatins from Ophiocordyceps spp. and Purpureocillium spp. Demonstrate Selective Antiproliferative Effects in Cells Representing the Luminal Androgen Receptor Subtype of Triple Negative Breast Cancer” (2020)
